Experimental data published in ChEMBL document CHEMBL1687755, “PER-6, an extended-spectrum beta-lactamase from Aeromonas allosaccharophila” (Antimicrob Agents Chemother, 2010).
≈ marks a conversion by molar mass, not a printed value.

How the values were obtained:
[1] = tested on: Escherichia coli; assay: Antimicrobial activity against Escherichia coli DH10B by agar dilution method; type: functional; details: K-12 DH10B
In short: (§1)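 MICs measured by agar dilution on Mueller-Hinton agar plates, the method used for imipenem and imipenem combined with clavulanate; other MICs were obtained by Etest. Results were interpreted according to CLSI guidelines. Test strains were E. coli DH10B recombinants carrying cloned PER-1, PER-2 or PER-6 β-lactamase genes.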

[2] = tested on: Aeromonas allosaccharophila; assay: Antimicrobial activity against Aeromonas allosaccharophila AL-1 expressing beta-lactamase PER6 by agar dilution method; type: functional
In short: (§2)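 The test organism was environmental isolate AL-1, recovered from Seine River water on MacConkey agar containing ceftazidime (2 μg/ml). It was identified by API 32GN and 16S rRNA gene sequencing. MICs were determined by agar dilution on Mueller-Hinton agar and interpreted by CLSI guidelines.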

[3] = tested on: Escherichia coli; assay: Antimicrobial activity against Escherichia coli DH10B harboring recombinant Aeromonas allosaccharophila AL-1 beta-lactamase PER1 by agar dilution method; type: functional; details: K-12 DH10B
[4] = tested on: Escherichia coli; assay: Antimicrobial activity against Escherichia coli DH10B harboring recombinant Aeromonas allosaccharophila AL-1 beta-lactamase PER6 by agar dilution method; type: functional; details: K-12 DH10B
[5] = tested on: Aeromonas allosaccharophila; assay: Ratio of Kcat to Km for Aeromonas allosaccharophila AL-1 beta-lactamase PER2
[6] = tested on: Escherichia coli; assay: Antimicrobial activity against Escherichia coli DH10B harboring recombinant Aeromonas allosaccharophila AL-1 beta-lactamase PER2 by agar dilution method; type: functional; details: K-12 DH10B
[7] = tested on: Escherichia coli; assay: Antimicrobial activity against Escherichia coli DH10B by agar dilution method in presence of 4 ug/ml of clavulanic acid; type: functional; details: K-12 DH10B; in short: as §1
[8] = tested on: Escherichia coli; assay: Antimicrobial activity against Escherichia coli DH10B harboring recombinant Aeromonas allosaccharophila AL-1 beta-lactamase PER6 by agar dilution method in presence of 4 ug/ml of clavulanic acid; type: functional; details: K-12 DH10B
[9] = tested on: Escherichia coli; assay: Antimicrobial activity against Escherichia coli DH10B harboring recombinant Aeromonas allosaccharophila AL-1 beta-lactamase PER1 by agar dilution method in presence of 4 ug/ml of clavulanic acid; type: functional; details: K-12 DH10B
[10] = tested on: Aeromonas allosaccharophila; assay: Antimicrobial activity against Aeromonas allosaccharophila AL-1 expressing beta-lactamase PER6 by agar dilution method in presence of 4 ug/ml of clavulanic acid; type: functional; in short: as §2
[11] = tested on: Escherichia coli; assay: Antimicrobial activity against Escherichia coli DH10B harboring recombinant Aeromonas allosaccharophila AL-1 beta-lactamase PER2 by agar dilution method in presence of 4 ug/ml of clavulanic acid; type: functional; details: K-12 DH10B

C[C@@H](O)[C@H]1C(=O)N2C(C(=O)O)=C(S[C@@H]3CN[C@H](C(=O)Nc4cccc(C(=O)O)c4)C3)[C@H](C)[C@H]12
MIC [1]: < 0.03 µg/mL
MIC [2]: 0.5 µg/mL (≈ 1.05 µM)

CO/N=C(\C(=O)N[C@@H]1C(=O)N2C(C(=O)[O-])=C(C[N+]3(C)CCCC3)CS[C@H]12)c1csc(N)n1
MIC [3]: 16 µg/mL
MIC [4]: 32 µg/mL
kcat/Km [5]: 20000 M⁻¹ s⁻¹
MIC [2]: 0.5 µg/mL (≈ 1.04 µM)
MIC [6]: 32 µg/mL

CC1(C)S[C@@H]2[C@H](NC(=O)Cc3ccccc3)C(=O)N2[C@H]1C(=O)O
kcat/Km [5]: 120000 M⁻¹ s⁻¹

CC1(C)S[C@@H]2[C@H](NC(=O)[C@H](N)c3ccccc3)C(=O)N2[C@H]1C(=O)O
kcat/Km [5]: 330000 M⁻¹ s⁻¹

CC1(C)S[C@@H]2[C@H](NC(=O)[C@H](N)c3ccc(O)cc3)C(=O)N2[C@H]1C(=O)O [AMOXICILLIN]
MIC [3]: > 256 µg/mL
MIC [1]: 4 µg/mL (≈ 10.9 µM)
MIC [4]: > 256 µg/mL
MIC [7]: 4 µg/mL
MIC [8]: 4 µg/mL
MIC [9]: 4 µg/mL
MIC [2]: > 256 µg/mL
MIC [10]: 12 µg/mL
MIC [11]: 6 µg/mL
MIC [6]: > 256 µg/mL

C[C@H]1[C@H](NC(=O)/C(=N\OC(C)(C)C(=O)O)c2csc(N)n2)C(=O)N1S(=O)(=O)O [AZTREONAM]
MIC [3]: > 256 µg/mL
MIC [4]: > 256 µg/mL
kcat/Km [5]: 120000 M⁻¹ s⁻¹
MIC [2]: 1 µg/mL (≈ 2.3 µM)
MIC [6]: > 256 µg/mL

CO/N=C(\C(=O)N[C@@H]1C(=O)N2C(C(=O)O)=C(COC(C)=O)CS[C@H]12)c1csc(N)n1 [CEFOTAXIME]
MIC [3]: 48 µg/mL
MIC [1]: 0.12 µg/mL (≈ 0.263 µM)
MIC [4]: 64 µg/mL
kcat/Km [5]: 760000 M⁻¹ s⁻¹
MIC [2]: 2 µg/mL (≈ 4.39 µM)
MIC [6]: 64 µg/mL

CO[C@@]1(NC(=O)Cc2cccs2)C(=O)N2C(C(=O)O)=C(COC(N)=O)CS[C@@H]21 [CEFOXITIN]
MIC [3]: 2 µg/mL
MIC [1]: 1 µg/mL (≈ 2.34 µM)
MIC [4]: 2 µg/mL
kcat/Km [5]: < 10000 M⁻¹ s⁻¹
MIC [2]: 0.5 µg/mL (≈ 1.17 µM)
MIC [6]: 2 µg/mL
